Results published in ChEMBL document CHEMBL1149065, “Synthesis and structure-activity relationships of cytotoxic 7-hydroxy sterols” (J Nat Prod, 1994).

Key:
Saccharomyces cerevisiae = assay: Antifungal activity against Saccharomyces cerevisiae RS 322YK (rad 52Y) assessed as DNA damaging activity; format: functional, organism-based
In short: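 Growth inhibition of the rad 52 mutant strain RS322YK of *Saccharomyces cerevisiae*, measured as a zone of inhibition. Activity is reported as IC₁₂, the concentration giving a 12 mm diameter inhibition zone, in µg/ml. Sterols were also tested against the wild-type RAD⁺ strain.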

Vero = assay: Cytotoxicity against african green monkey Vero cells; format: cell-based; conditions: Chlorocebus sabaeus

Compound	IC12 (Saccharomyces cerevisiae) [µg/mL]	IC50 (Vero) [µM]
CC(C)[C@@]1(CC[C@@H](C)[C@H]2CC[C@H]3[C@@H]4[C@@H](O)C=C5C[C@@H](O)CC[C@]5(C)[C@H]4CC[C@]23C)CO1	> 8000	16
C=C(CC[C@@H](C)[C@H]1CC[C@H]2[C@@H]3[C@@H](O)C=C4C[C@@H](O)CC[C@]4(C)[C@H]3CC[C@]12C)C(C)C	> 8000	31
CC(C)C(=O)CC[C@@H](C)[C@H]1CC[C@H]2[C@@H]3[C@@H](O)C=C4C[C@@H](O)CC[C@]4(C)[C@H]3CC[C@]12C	> 500	21
CC(C)[C@@]1(CC[C@@H](C)[C@H]2CC[C@H]3[C@@H]4[C@H](O)C=C5C[C@@H](O)CC[C@]5(C)[C@H]4CC[C@]23C)CO1	0.2	> 100
CC(C)C(=O)CC[C@@H](C)[C@H]1CC[C@H]2[C@@H]3[C@H](O)C=C4C[C@@H](O)CC[C@]4(C)[C@H]3CC[C@]12C	14	9.9
C=C(CC[C@@H](C)[C@H]1CC[C@H]2[C@@H]3[C@H](O)C=C4C[C@@H](O)CC[C@]4(C)[C@H]3CC[C@]12C)C(C)C	7	58
C=C(CC[C@@H](C)[C@H]1CC[C@H]2[C@@H]3CC=C4C[C@@H](O)CC[C@]4(C)[C@H]3CC[C@]12C)C(C)C	> 8000	–
CC(C)[C@@]1(CC[C@@H](C)[C@H]2CC[C@H]3[C@@H]4CC=C5C[C@@H](O)CC[C@]5(C)[C@H]4CC[C@]23C)CO1	> 8000	–
CC(C)C(=O)CC[C@@H](C)[C@H]1CC[C@H]2[C@@H]3CC=C4C[C@@H](O)CC[C@]4(C)[C@H]3CC[C@]12C	> 8000	–
